The test system of one experiment is ESS-1. The experiment can be described thus: Antiproliferative activity against human ESS-1 cells expressing wild type KRAS assessed as reduction in cell growth upto 30 uM incubated for 72 hrs by CyQuant proliferation assay. The class given is functional, cell-based. Particulars: dose microM <=30, time 72.0 hrs. The method, boiled down:
(§1)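 Cells seeded in 96-well plates; after 24 h fresh growth medium with 0.1% DMSO vehicle or drug added (highest dose 30 µM for cancer lines), grown 72 h at 37 °C, 5% CO2. Live cell number measured by CyQUANT fluorescence. IC50 from three independent experiments. MEFs were isogenic lines carrying oncogenic BRAF or KRAS.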

In the next experiment the test system is NCI-H1299. The experiment is described as follows: Antiproliferative activity against human NCI-H1299 cells expressing wild type KRAS assessed as reduction in cell growth incubated for 72 hrs by CyQuant proliferation assay. Format: functional, cell-based. The following applies: NCI-H1299, 72 h. In short, it runs like this: as §1
Experiment [1] concerns MIA PaCa-2. The experiment can be described thus: Antitumor activity against human MIA PaCa-2 cells harboring KRAS mutant xenografted in nu/nu mouse assessed as reduction in tumor growth at 1 to 5 mg/kg, ip administered once daily for 5 days with 2 days break by caliper analysis. The class given is functional, organism-based. The following applies: dose 1-5 mg/kg, time 5.0 day. In short, it runs like this:
(§2)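 Female nu/nu mice given 2 × 10⁶ early-passage MiaPaCa-2 cells subcutaneously in the right flank, randomized 10 per group. Dosing began when tumors reached 100 mm³: 1, 2.5 or 5 mg/kg i.p. daily for 5 days with 2 days off, vehicle DMSO. Caliper readings every 3–4 days, V = 0.52 × length × width². Animals sacrificed when any tumor reached 1500 mm³.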
For orientation: Xenograft models place foreign cells or tissue in a host animal.

The test system of experiment [2] is MDCK. The experiment can be described thus: Reduction in expression of human GFP-tagged ASM transfected in dog MDCK cells at 5 uM incubated for 48 hrs by western blot analysis. The class given is functional, cell-based. The following applies: Canis lupus familiaris. The method, boiled down:
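SMPD1-GFP-expressing MDCK cells treated 48 h with 5 µM compound, washed in cold PBS and lysed in Tris pH 7.5 buffer with NaF, EGTA, DTT, vanadate, 1% NP40 and protease inhibitors. 20 µg of protein resolved by SDS-PAGE and immunoblotted. Signals detected by enhanced chemiluminescence and quantified by densitometry.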

Another experiment deals with HEC-1B cell line. The experiment is described as follows: Antiproliferative activity against human HEC-1B cells expressing mutant KRAS assessed as reduction in cell growth incubated for 72 hrs by CyQuant proliferation assay. The class given is functional, cell-based. The method, boiled down: as §1
The subject of a further experiment is Mus musculus. The experiment can be described thus: In vivo inhibition of ASM in nu/nu mouse xenografted with human MIA PaCa-2 cells harboring KRAS mutation assessed as increase in SM accumulation in tumor at 12.5 mg/kg, ip administered once daily for 5 days with 2 days break by GFP-lysenin staining based confocal laser microscopy. The following applies: time 5.0 day. Format: functional, organism-based. The method, boiled down: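 Sections of MiaPaCa-2 xenograft tumors from i.p.-treated nu/nu mice (12.5 mg/kg) stained with GFP-tagged lysenin to detect sphingomyelin.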

The subject of another experiment is HEC-1-A. The experiment is described as follows: Antiproliferative activity against human HEC-1-A cells expressing mutant KRAS assessed as reduction in cell growth incubated for 72 hrs by CyQuant proliferation assay. Format: functional, cell-based. In short, it runs like this: as §1
The subject of another experiment is MEF. The experiment can be described thus: Cytotoxicity against mouse MEF cells expressing BRAF V600E mutant and wild type KRAS assessed as reduction in cell growth incubated for 72 hrs by CyQuant proliferation assay. The class given is functional, cell-based. The method, boiled down:
as §1

The next experiment deals with Caco-2. The experiment is described as follows: Antiproliferative activity against human Caco-2 cells expressing wild type KRAS assessed as reduction in cell growth incubated for 72 hrs by CyQuant proliferation assay. Format: functional, cell-based. The following applies: Caco-2, 72 h. The method, boiled down:
as §1

The test system of experiment [3] is MDCK. The experiment is described as follows: Inhibition of ASM in dog MDCK cells co-expressing recombinant full length mGFP-tagged KRAS G12V mutant and mCherry-CAAX assessed as reduction in plasma membrane localization of KRAS mutant at 1 uM incubated for 48 hrs followed by incubation with recombinant ASM in continued presence of compound for 60 mins by confocal microscopic analysis. The class given is cell membranes. Particulars: Canis lupus familiaris, time 49.0 hrs. In short, it runs like this: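 MDCK cells stably co-expressing mGFP-KRAS G12V and mCherry-CAAX seeded on glass coverslips and grown 48 h with or without compound. Medium then replaced with fresh medium containing 2 units/mL recombinant ASM, drug continued, for 60 min. Cells mounted in mowiol and imaged by confocal microscopy. Mislocalization scored by Manders coefficient.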

Experiment [4] relates to MIA PaCa-2. The experiment is described as follows: Antiproliferative activity against human MIA PaCa-2 cells expressing KRAS mutant assessed as reduction in cell growth incubated for 72 hrs by CyQuant proliferation assay. The class given is functional, cell-based. Particulars: MIA PaCa-2, 72 h. The method, boiled down: as §1
The next experiment has as its system NCI-H522. The experiment can be described thus: Antiproliferative activity against human NCI-H522 cells expressing wild type KRAS assessed as reduction in cell growth incubated for 72 hrs by CyQuant proliferation assay. Format: functional, cell-based. The following applies: NCI-H522, 72 h. In short, it runs like this:
as §1

For the next experiment, the system named is BXPC-3. The experiment can be described thus: Antitumor activity against human BXPC-3 cells harboring wild type KRAS xenografted in nu/nu mouse assessed as reduction in tumor growth at 1 mg/kg, ip administered once daily for 5 days with 2 days break by caliper analysis. The class given is functional, organism-based. Particulars: time 5.0 day. In short, it runs like this: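 BxPC3 xenografts in nu/nu mice dosed i.p. with compound or DMSO vehicle on a schedule of daily for 5 days and 2 days off. Tumor size measured by external caliper every 3–4 days.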

For experiment [5], the system named is MIA PaCa-2. The experiment can be described thus: Antitumor activity human MIA PaCa-2 cells harboring KRAS mutation xenografted in nu/nu mouse assessed as induction of apoptosis by measuring increase in cleaved caspase 3 level in tumor at 1 to 5 mg/kg, ip administered once daily for 5 days with 2 days break by immunohistochemistry. The class given is functional, organism-based. Particulars: dose 1-5 mg/kg, time 5.0 day. The method, boiled down:
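Paraffin tumor sections of 4–5 µm were deparaffinized and given heat antigen retrieval in 10 mM sodium citrate. Endogenous peroxidase was quenched and sections blocked in 2.5% normal goat serum. Primary antibody (pERK or cleaved caspase 3) applied overnight at 4 °C, biotinylated secondary 1:250 for 45 min at rt, then ABC reagent 30 min and DAB development. Rabbit IgG served as control.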

A short description of experiment [6]: Antiproliferative activity against human MPANC96 cells expressing KRAS mutant assessed as reduction in cell growth incubated for 72 hrs by CyQuant proliferation assay. The class given is functional, cell-based. Particulars: MPANC96, 72 h. In short, it runs like this: as §1
In experiment [7] the test system is MIA PaCa-2. The experiment can be described thus: Antitumor activity against human MIA PaCa-2 cells harboring KRAS mutant xenografted in nu/nu mouse assessed as reduction in tumor growth at 2.5 to 5 mg/kg, ip administered once daily for 5 days with 2 days break by caliper analysis. The class given is functional, organism-based. Particulars: dose 2.5-5 mg/kg, time 5.0 day. In short, it runs like this:
as §2

The source of these data is ChEMBL document CHEMBL4814013, “Scaffold repurposing of fendiline: Identification of potent KRAS plasma membrane localization inhibitors” (Eur J Med Chem, 2021).

Activity calls are given as the source filed them. No cut-off for these calls is given here.

Broadly, the IC50 is the point on the concentration scale where inhibition reaches its midpoint. As for `COc1ccc([C@@H](C)N(CC=C(c2ccccc2)c2ccccc2)CCN2CCCC2)cc1`, the result with ESS-1 and with BXPC-3 was inactive. Also, the IC50 in the experiment on NCI-H1299 amounted to 8 µM; with HEC-1B cell line, 3 µM; in the experiment with HEC-1-A, 2.3 µM; in the experiment on MEF, 8.5 µM; in the experiment with Caco-2 it was 4.2 µM; in the experiment on MIA PaCa-2 [4], 3.1 µM. For the same compound, the values for the IC50 (in the experiment with NCI-H522; in [6]) were 27.3 µM and 3.8 µM, respectively. In addition, the outcome in the experiment with MIA PaCa-2 [1] and in the experiment on MIA PaCa-2 [5] was Active. Moreover, the inhibition entry in the experiment with MDCK [2] and in the experiment with Mus musculus was “Active” in each case. Also, the inhibition result in the experiment on MDCK [3] is “inactive”.

With `COc1ccc([C@@H](C)N(CC=C(c2ccccc2)c2ccccc2)CCCN2CCN(C)CC2)cc1`, the result with ESS-1 was inactive. In addition, the inhibition entry in the experiment with MDCK [2], with Mus musculus and in the experiment with MDCK [3] was “inactive” throughout. Also, the result in the experiment on MIA PaCa-2 [7] and with MIA PaCa-2 [5] was Active. Besides, the IC50 in the experiment with MEF was 7.9 µM; in the experiment on NCI-H522, 23.5 µM; in [6] it was 4.2 µM.
